PAX8 inh HTS = lowers PAX8-driven luciferase in RMG-I cells; AID 652154; inhibition, % at 12.6 µM; 360,000 compounds, 1.2% hits; RMG-I TPO-luciferase reporter, SteadyGlo, 24 h;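 active = mean replicate inhibition at least 60% with every replicate also reaching 60%; inconclusive = only one of the two criteria is met; inactive = mean below 60% and not all replicates reaching 60%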;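 also: luciferase light reporting Pax8 driven TPO promoter activity; plate controls were median of neutral control wells for no effect and mitoxantrone controls for full effect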
EWS-Fli block = blocks EWS/Fli oncoprotein-driven transcription; A673 NR0B1-luciferase reporter, viability-normalised; inhibition, % at 12.6 µM; 350,000 compounds, 0.67% hits;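 active = mean inhibition of at least 50% after viability correction, with every replicate also passing that limit; inconclusive = mean reaches 50% but only one of two replicates passes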;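 also: firefly luciferase signal divided by Alamar Blue viability fluorescence both relative to DMSO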
AF4-AF9 inh = MLL-AF4/AF9 protein interaction inhibition | P42568 | 350,000 compounds, 0.47% hits | inhibition, % at 10 µM | AlphaScreen, biotin-AF4 peptide binding to FLAG-AF9 | AID 651704;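 active = every replicate reaching a set inhibition limit, whatever the replicate mean, cut at about 25% in these data; inconclusive = mean inhibition reaches that limit but some replicates miss it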;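 also: 0% = plate neutral control median and 100% = total signal loss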
Target sequence (P42568 whole entry, looked up): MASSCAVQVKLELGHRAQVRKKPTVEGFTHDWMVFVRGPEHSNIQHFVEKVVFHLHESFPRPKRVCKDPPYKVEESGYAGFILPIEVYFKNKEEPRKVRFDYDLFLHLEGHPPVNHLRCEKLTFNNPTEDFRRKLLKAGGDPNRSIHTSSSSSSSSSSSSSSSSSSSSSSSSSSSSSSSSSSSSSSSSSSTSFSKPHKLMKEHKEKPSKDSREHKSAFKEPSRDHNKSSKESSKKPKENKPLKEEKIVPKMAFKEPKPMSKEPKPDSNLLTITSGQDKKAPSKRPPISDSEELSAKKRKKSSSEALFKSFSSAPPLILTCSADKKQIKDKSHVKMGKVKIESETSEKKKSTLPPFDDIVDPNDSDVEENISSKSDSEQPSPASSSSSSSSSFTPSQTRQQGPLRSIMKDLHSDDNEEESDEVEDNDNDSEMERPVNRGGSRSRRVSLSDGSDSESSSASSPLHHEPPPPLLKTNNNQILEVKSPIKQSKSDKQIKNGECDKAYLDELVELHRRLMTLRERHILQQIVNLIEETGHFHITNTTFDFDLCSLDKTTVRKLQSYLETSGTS
Glyco luc inh = blocks N-linked glycosylation in D54 reporter cells | D54 ERlucT glycosylation luciferase reporter, 24 h; percent of 100 nM tunicamycin response | reporter increase, % at 12.5 µM | 360,000 compounds, 0.23% hits | AID 588692;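 active = mean luciferase reporter signal, scaled so untreated is 0 and the glycosylation-blocking control 100, at or above a set limit in every replicate; inconclusive = mean reaches the limit but not every replicate does; inactive = mean below the limit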;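 also: luciferase carries N-glycosylation sites so blocking glycosylation raises the light; 0% = median of neutral control wells and 100% = median of 100 nM tunicamycin wells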
HIV Env fusion = HIV envelope-mediated fusion inhibition; 360,000 compounds, 1.1% hits; inhibition, % at 12.3 µM; HeLa-JRFL Env/CEM21 cell fusion, luciferase; AID 651610;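 active = mean replicate inhibition score of at least 50 and every replicate individually at or above 50; inconclusive = only one of the two criteria met; inactive = mean below 50 and not all replicates reaching 50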;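 also: 0% = plate neutral controls and 100% = maraviroc near 300 nM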
FN deposition inh = fibronectin deposition inhibition; 350,000 compounds, 0.086% hits; inhibition, % at 12.6 µM; AID 743247; AH1F fibroblasts, Alexa488-fibronectin deposition fluorescence, overnight;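 active = mean inhibition across replicates of 30% or more, regardless of how many single replicates reach that level; inconclusive = mean under 30% yet at least half of replicates reach 30%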;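 also: positive control wells lacked labelled fibronectin entirely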
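Schedule: 1 h cell adhesion before compound, then overnight fibronectin incubation; test system: AH1F fibroblast monolayer depositing Alexa488-labelled fibronectin into matrix; quantity: 10000 AH1F cells per well; probe or stimulus: fluorescent fibronectin at 24 nM final; signal: fluorescence, ex 485 nm, em 525 nm; evaluation: percent inhibition as loss of matrix-bound fibronectin fluorescence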
* = called active by the depositor; ? = inconclusive; nt = not tested or not shown; ! = not confirmed by another sample; [ ] = remark or other dose. Most compounds without a hit are left out; they make up all but 2.5% or so of the library.

SMILES	PAX8 inh HTS	EWS-Fli block	AF4-AF9 inh	Glyco luc inh	HIV Env fusion	FN deposition inh
C[C@@H]1CN([C@H](C)CO)C(=O)Cc2cc(NC(=O)C3CC3)ccc2O[C@H]1CN(C)S(=O)(=O)c1cn(C)cn1	2	5	0	nt	-1[16.7 µM]	nt
CCN(CC(=O)Nc1c(F)cccc1F)C(=O)c1cc(S(=O)(=O)N(CC)CC)ccc1N1CCCCC1	88*	nt	-1	-6	-18	nt
C[C@@H]1CN([C@@H](C)CO)C(=O)c2cccc(NC(=O)Nc3cccc4ccccc34)c2O[C@H]1CN(C)CC1CC1	20	11	11	nt	14[16.7 µM]	-26
COC(=O)[C@]12C[C@H](CC(=O)NCc3ccccc3)C(=O)N(Cc3ccc4c(c3)OCO4)C1=C[C@H](C(C)(C)C)O[C@@H]2C	5	7	6	nt	-8	-4
C[C@@H]1CN([C@H](C)CO)C(=O)c2cc(NS(=O)(=O)c3ccccc3)ccc2O[C@@H](C)CCCCO[C@@H]1CN(C)Cc1ccc(Cl)c(Cl)c1	102*!	16	0	nt	69*![16.7 µM]	-2
O=C(Cn1ncc(Cl)c(Cl)c1=O)N1CCN(S(=O)(=O)c2ccc3ccccc3c2)CC1	97*	nt	nt	-17	-15	5
Cc1noc(C)c1S(=O)(=O)Nc1ccc2c(c1)C(=O)N([C@@H](C)CO)C[C@H](C)[C@H](CN(C)Cc1ccc3c(c1)OCO3)O2	nt	4	-3	nt	nt	-3
Cc1cc(C)c(-c2csc(NC(=O)/C=C/c3cccs3)n2)c(C)c1	18	nt	nt	-4	63*	3
O=C(Nc1ccccc1)N1CCCCN2[C@@H](CO)[C@H](c3ccc(C#Cc4ccccc4)cc3)[C@@H]2C1	72*	34	2	nt	nt	nt
C[C@@H]1CC=CC[C@H](c2ccc3c(c2)OCO3)NC(=O)[C@@H](Cc2ccccc2)N(C)C(=O)c2ccccc2O1 (mixture of isomers)	nt	nt	nt	nt	nt	-14
Cc1ccc(CCNC(=O)C2CC(c3cc(C(F)(F)F)cc(C(F)(F)F)c3)=NO2)cc1 (stereo not given)	-17	-2	nt	5	11	-8
COc1ccc(-n2c(=S)[nH]c3c(oc4ccccc43)c2=O)cc1	15	nt	nt	3	-14	-2
NC(=O)CC(NC(=O)Cc1ccc(Cl)cc1)c1ccc(NC2CC3CCC2C3)c([N+](=O)[O-])c1 (stereo not given)	18	4	5	37*	6	6
COc1ccc(S(=O)(=O)Nc2ccc3c(c2)C(=O)N([C@H](C)CO)C[C@@H](C)[C@H](CN(C)C(=O)Nc2c(C)noc2C)O3)cc1	nt	-6	-3	nt	46[16.7 µM]	nt
CCSc1ccc(-c2cc(NC=O)c3ncc(-c4cccc(C(=O)NCCN(C)C)c4)n3c2)cc1	99*	?	43*	-14	5	8
CCOC(=O)N1CCC(N2Cc3cccc(C(=O)Nc4ccc(N(CC)CC)cc4C)c3C2=O)CC1	2	nt	43*	-2	18	-13
Cc1noc(C)c1S(=O)(=O)Nc1ccc2c(c1)CC(=O)N([C@H](C)CO)C[C@H](C)[C@@H](CN(C)Cc1ccc(C(=O)O)cc1)O2	nt	-4	-10	nt	-9[16.7 µM]	nt
Cc1cccc(-c2ccc([C@H]3[C@H]4CN(C(=O)c5cccnc5)CCCCN4[C@H]3CO)cc2)c1	36	3	26*	nt	nt	nt
Cc1noc(C)c1NC(=O)N(C)C[C@H]1OCCCC[C@H](C)Oc2ccc(NC(=O)c3ccccc3)cc2C(=O)N([C@H](C)CO)C[C@@H]1C	0	-10	0	nt	68*[16.7 µM]	-9
COC(=O)C(CC(C)C)N(Cc1cc(OC)cc(OC)c1)S(=O)(=O)c1ccccc1Br (stereo not given)	3	2	-3	-8	59*	-10
FC(F)(F)c1ccc(N2CCN(c3cc(-c4ccccc4)nc4ncnn34)CC2)nc1	nt	nt	nt	1	77*	3
O=C(C[C@@H]1C[C@@H]2c3cc(NC(=O)c4ccc5c(c4)OCO5)ccc3O[C@@H]2[C@H](CO)O1)NCc1ccccn1	4	2	-4	nt	-6[16.7 µM]	nt
C[C@H]1CN([C@@H](C)CO)C(=O)c2cc(NC(=O)CCC(F)(F)F)ccc2O[C@@H]1CN(C)C(=O)Nc1ccc2c(c1)OCO2	-8	-7	-4	nt	-15[16.7 µM]	nt
C[C@H](CO)N1C[C@H](C)[C@H](CN(C)C(=O)Nc2cccc3ccccc23)OCCCC[C@H](C)Oc2ccc(NS(=O)(=O)c3cccs3)cc2C1=O	7	-4	4	nt	37[16.7 µM]	nt
O=C(C[C@@H]1C[C@@H]2c3cc(NS(=O)(=O)c4ccc(F)cc4)ccc3O[C@@H]2[C@@H](CO)O1)NCc1ccc(-c2ccccc2)cc1	87*	18	1	nt	25[16.7 µM]	nt
O=C(Cn1nc(CNc2ccc(Cl)cc2)[n+]2c1CCCCC2)c1ccc(Br)cc1	1	-9	nt	-2	-5	-7
CCCC(=O)Nc1ccc2c(c1)OC[C@H](C)N(C(=O)C1CCCC1)C[C@H](C)[C@H](OC)CN(C)C2=O	nt	1	-2	nt	8[16.7 µM]	11
C[C@H](O)C#Cc1cnc2c(c1)C(=O)N([C@@H](C)CO)C[C@H](C)[C@H](CN(C)C(=O)Nc1ccc(C(F)(F)F)cc1)O2	-5	-1	-3	nt	-21[16.7 µM]	5

Screens as filed in PubChem BioAssay.
